From ChEMBL document CHEMBL4513216, “Probing the Open Global Health Chemical Diversity Library for Multistage-Active Starting Points for Next-Generation Antimalarials” (ACS Infect Dis, 2020)

Assay: Toxicity liver stage against HepG2, at 10uM
Assay type: cell-based
Set-up: test concentration 10 uM, cell line HepG2-A16-CD81EGFP
Settings: human, HepG2-A16-CD81EGFP cells; read-out: INHIBITION
How it was run: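 Uninfected HepG2-A16-CD81EGFP cells, 3 × 10^3 per well, 1536-well, plated on prespotted compound at 10 μM final, parasite-free screening media added to match infected plates; puromycin 10 μM positive, DMSO 0.5% negative; run in parallel with 48 h PbLuc assay at 37 °C, 5% CO2; viability by CellTiter-Glo luminescence, normalized to controls.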

SMILES | cytotoxicity at 10 µM
O=c1c(NCCc2ccc(O)cc2)c(NCc2ccncc2)c1=O | -5.46%
Cc1ccc(C(O)CNCc2c(C(C)C)nn(C)c2N(C)C)cc1 (stereo unspecified) | -11.8%
CC(C)c1nc(CN2CCOCC2)cs1 | -7.49%
Cn1nc(CN2CCCC2)c2c1CN(C(=O)c1ccncc1F)CC2 | -154%
O=C(Cc1ccsc1)NCC1Cn2nnc(-c3ccoc3)c2CO1 (stereo unspecified) | 17.6%
CC(CN1CCOC1=O)NC(=O)c1cccc2cc[nH]c12 (stereo unspecified) | 6.2%
Cc1nc(CCNC(=O)NC(C)Cn2cccn2)cs1 (stereo unspecified) | -1.85%
CCN(C(=O)CNC1CCc2ncnn2C1)C1=CCCCC1 (stereo unspecified) | 0.701%
COc1cc(C(=O)O)ccc1OCC(=O)NCCc1ccccc1 | -10.6%
CCC(C)N(Cc1sccc1C)C(=O)c1ccc(S(C)(=O)=O)cc1 (stereo unspecified) | 6.7%
CC(=O)NC1CCCN(C(=O)NCc2cccnc2)C1 (stereo unspecified) | -10.5%
Cn1cc(C2CCCN2C(=O)CCCOc2ccc(F)cc2)cn1 (stereo unspecified) | -17.8%
O=C1CN(CC2CC2)Cc2nc(NCCc3ccccn3)sc21 | -12.3%
CC(=O)N[C@H]1CCO[C@@H](c2cccc(NC(=O)Cc3ccccc3)c2)C1 | 8.3%
CC(C)NC(=O)NCc1cc(-c2ccco2)n(CC(F)(F)F)n1 | -12.8%
CCS(=O)(=O)Cc1csc(-c2ccc(S(C)(=O)=O)cc2)n1 | 8.8%
COCC(=O)NCc1cnc(C)nc1-c1cn(C)c2ccc(OC)cc12 | 11.9%
COc1ccc(C(=O)N2CCC(Nc3cccnn3)CC2)c(OC)c1 | 4.67%
CN(CC(=O)N(C)C1CCCCC1)Cc1nc2ccccc2c(=O)[nH]1 | 2.26%
O=C(CC1CCCC1)N1C[C@@H]2CN(Cc3ccoc3)CCO[C@@H]2C1 | -79.3%
Cc1noc(C)c1CC(=O)N1CCC(Nc2cccnn2)CC1 | -15.8%
CN(C)C(=O)COC[C@]12COC[C@H]1CN(C1CCCC1)C2 | -108%
O=C(NCCCN1CCOCC1)C(OC1CCCC1)c1ccccc1 (stereo unspecified) | -5.95%

SMILES | cytotoxicity at 10 µM
Cc1cc(C(=O)NC2CCC3(CCC(=O)N3)CC2)no1 (stereo unspecified) | 4.23%
CS(=O)(=O)N1CCCC(Cc2cncc(-c3ccccc3C(=O)O)n2)C1 (stereo unspecified) | -6.41%
O=C(NCc1ccco1)N1CCCCC1c1nc(C2CC2)no1 (stereo unspecified) | -7.86%
CC(C)N1CCC(c2nc3ccc(-c4ccnn4C)cn3n2)CC1 | 14.9%
OCc1csc(N2CCCN(Cc3ccc(F)cc3)CC2)n1 | -2.58%
Cn1cccc1CN1CCC2(CCCN(C(=O)Cc3cccnc3)C2)C1 (stereo unspecified) | 7.17%
CCS(=O)(=O)NCCNC(=O)N(Cc1ccc(C)o1)C(C)C | 1.84%
CCNC(=O)N1CCC2(C1)c1ccccc1S(=O)(=O)N2CCC(C)C (stereo unspecified) | -8.25%
O=C(c1n[nH]cc1Cl)N1CCOCC1 | 9.02%
COc1c(CNCCNC(=O)c2cccs2)c(C)nn1C | -0.373%
CN(Cc1cccc(-n2cccn2)c1)Cc1c[nH]cn1 | 5.67%
Cc1cc(CN2C[C@@H]3COC[C@]3(CNC(=O)N(C)C)C2)no1 | -71.4%
CC(C)N1CCC2(C=C(C(=O)NC3CC3)c3ccccc32)CC1 | 1.29%
COc1cccc2c1OCCCN(c1nc(N)nc3c1CCNC3)C2 | 0.944%
CNC(=O)c1cccc(CN2CCC(N(C)Cc3noc(C)n3)C2)c1 (stereo unspecified) | 4.37%
COc1cccc(CNCc2c(C)nc3sc(C)cn23)c1OC | 32.8%
Cc1ccc(C)n1-c1c(C(=O)NCC(C)N(C)C)cnn1C (stereo unspecified) | 15.9%
CCC(NC(=O)CC1CCN(C(C)C)CC1)c1cn2cccnc2n1 (stereo unspecified) | -11.3%
CS(=O)(=O)N1CCCC(n2nnn(-c3ccccc3)c2=O)C1 (stereo unspecified) | -6.17%
Cc1cc(C)nc(N2CCCC(c3nccn3CCCN(C)C)C2)c1 (stereo unspecified) | -7.97%
Cc1[nH]c2ccc(CNc3cc(C(N)=O)ccn3)cc2c1C | -4.73%
CCCc1cc(CNc2cc(CCC)nc3ccnn23)on1 | -6.75%
CCN(CC)c1ncccc1CNCc1ccc(Cl)s1 | 10.6%

SMILES | cytotoxicity at 10 µM
O=c1[nH]c(=O)n(CC(O)c2ccc(F)cc2F)cc1Cl (stereo unspecified) | 2.64%
COc1c(CNCc2cccc(Cn3ccnc3)c2)c(C)nn1C | 5.61%
O=S(=O)(c1ccccc1)N1C[C@@H]2COC[C@]2(COCC2CC2)C1 | 10.2%
CC1CCc2n[nH]c(C(=O)NCCCc3ccco3)c2C1 (stereo unspecified) | -23.2%
COc1ccccc1CCNC(=O)N1CCCC(c2nncn2C)C1 (stereo unspecified) | -25.4%
O=C(CN1CCCC1)N1CCCC(c2cc(=O)n3c(n2)CCCCC3)C1 (stereo unspecified) | -13.7%
CCc1nccn1C1CCCN(C(=O)c2cncn2-c2ccccc2)C1 (stereo unspecified) | 5.62%
COc1ccc(CN2CCN(CCn3ccnc3)CC2)cc1F | -8.88%
O=C(CN1CCCC1)Nc1c2c(cc3c1CCC3)CCC2 | -2.1%
CN(C)S(=O)(=O)N1CC[C@]2(O)CCN(Cc3cccc(C#N)c3)C[C@@H]2C1 | -4.63%
Cc1ccc(C(=O)NS(=O)(=O)Cc2ccon2)c(C)c1 | -3.16%
CN1CCN([C@@H]2CCN(C3CCOCC3)[C@H]2Cc2cnn(C)c2)CC1 | 5.07%
O=C(c1ccc[nH]1)N1CCC2(CC1)CC(Oc1cccnc1)CO2 (stereo unspecified) | -7.69%
O[C@@]1(CNCC2(Cn3ccnc3)CC2)CCCN2CCCC[C@@H]21 | 5.09%
CC1CS(=O)(=O)CCN1CCCc1ccc(Cl)cc1 (stereo unspecified) | 9.28%
CC(=O)NCCNC(=O)c1cnc(-c2ccccc2)nc1 | 6.56%
CCNC(=O)CN1CCN(Cc2nc3c(F)cccc3n2CC)CC1 | -11.5%
COc1cc(CNC2CCCc3c2cnn3C)cc(OC)c1 (stereo unspecified) | -6.85%
COCc1ccc(C(=O)N2CCCN(Cc3cscn3)CC2)cc1 | -3.07%
CN(CC1(CO)CCCC1)C(=O)c1cc(COc2ccccc2F)[nH]n1 | 6.2%
N#Cc1ccsc1C(=O)N1CCCN(Cc2cscn2)CC1 | 3.48%
O=C(NCc1ccncc1)N1CCSCC1CCO (stereo unspecified) | 2.3%
CN(CCC#N)C(=O)CN1CCCN(Cc2noc(C3CC3)n2)CC1 | 6.39%

SMILES | cytotoxicity at 10 µM
CC(C)n1cc(CN(Cc2ccc(F)cc2)CC2CCCO2)cn1 (stereo unspecified) | -3.47%
O=C(CN1CCC(c2ccccc2)C1)NCC(F)(F)F (stereo unspecified) | -5.28%
Fc1cccc(Nc2nc(N3CCCC3)nc3c2CNCC3)c1 | -18%
Cn1cc(C(=O)NC[C@@H]2OC[C@H]3CN(Cc4ccco4)CC[C@H]32)cn1 | -13.4%
O=C(O)c1nnn(Cc2cccc(C(F)(F)F)c2)c1-c1ccncc1 | 1.93%
O=C(O)C(c1ccc2c(c1)OCCO2)N1CCCC1 (stereo unspecified) | -5.38%
CNC(=O)CCc1cc(C)nc(C2CCN(c3ccccc3)CC2)c1 | 3.56%
Cc1nc(C(C)Nc2ncnc3c2CCNCC3)c(C)s1 (stereo unspecified) | -6.64%
Cc1cccc(C)c1OCCNC(=O)CNC(=O)C1CCCC1 | -122%
Cc1csc(N2CCN(CC(=O)NCc3ccccn3)CC2C)n1 (stereo unspecified) | -4.04%
CN(C)S(=O)(=O)c1ccc(F)c(NC(=O)COCC2CC2)c1 | 3.71%
Cc1cc(CN2CCC3(CC2)CC(Nc2ncccn2)CO3)nn1C (stereo unspecified) | -1.84%
COCC(=O)N1C[C@@H](O)[C@H](N2CCN(c3ccccc3)CC2)C1 | 2.7%
COCC1CN(Cc2cccc(C#N)c2)Cc2nccn2C1 (stereo unspecified) | -141%
O=C1CCN(C(=O)C2(c3ccc(F)cc3)CCCC2)CCN1 | -8.27%
Cc1cccc(C(=O)N2CC[C@H]3C[C@@H](C)O[C@@H]3C2)n1 | 5.37%
CN1CCN(C(=O)CCn2ncc3ccccc32)CC(C(N)=O)C1 (stereo unspecified) | 4.33%
COc1nccc(N2CC[C@H](N3CCOCC3)[C@H](CCCO)C2)c1C#N | -148%
CCOCCS(=O)(=O)N(CC)Cc1ccc(Cl)s1 | -6.15%
COc1cccc2c1N(C(=O)c1ccc(C)nc1)CCC2 | 1.36%
Cc1cnn(CC2CCCCN2CCC(=O)Nc2cc(C)on2)c1 (stereo unspecified) | -0.674%
Cc1nc[nH]c1CN1CCOC(CCNC(=O)c2ccsc2)C1 (stereo unspecified) | -13.1%
CC(C(=O)Nc1sccc1C(N)=O)N(C)CCOc1ccccc1 (stereo unspecified) | 2.59%

SMILES | cytotoxicity at 10 µM
Cc1cc(C(=O)N[C@H]2CN(CCC(N)=O)C[C@@H]2C2CC2)sc1C | 8.28%
Cc1cc(C)n2ncc(CN3C[C@@H](O)[C@H](Oc4ccccc4)C3)c2n1 | -33%
Cc1cc(C)n(CC2CCN(CC(O)Cn3cccn3)CC2)n1 (stereo unspecified) | -5.58%
Cc1ccnc(NCCNC(=O)Cc2c(C)[nH]c3c(C)ccc(C)c23)c1 | -1.89%
CCn1ccnc1CN1CCCN(C(=O)Cc2csc(C)n2)CC1 | -2.12%
CCc1ccc(NC(=O)CC2Cn3ncnc3NC2=O)cc1 (stereo unspecified) | 6.47%
CCc1ccc(CN2CCCC(c3nn(C)c(=O)n3CC)C2)nc1 (stereo unspecified) | 1.93%
CCN(CCCN1CCOCC1)C(=O)c1cnn(CC)c1 | 46.6%
CCn1cc2[nH]c(OC)c(CNC(=O)C3CCCN(C)C3)cc-2c1=O (stereo unspecified) | 11.3%
O=C(Cn1cc(Cl)cn1)Nc1ccc2c(c1)OCCCO2 | 4.98%
NC(=O)CSc1nnc2n1N=CN(c1ccccc1F)C2 | -3.78%
CCCn1nnnc1COC(=O)C1COc2ccc(Cl)cc2C1 (stereo unspecified) | -8.68%
Cn1cc(CN2C[C@@H]3[C@@H](C2)OCC(=O)N3Cc2ccncc2)cn1 | -7.9%
CC(C)c1nc(/C=C/c2cnn(-c3ccccc3)c2)ncc1C(=O)O | -11.3%
O=C(CCCNC(=O)Nc1ccc(F)cc1F)Nc1cn[nH]c1 | 9.19%
Cc1ncsc1CCN(C)C1CCN(c2ncnc3[nH]cnc23)CC1 | -39%
Cc1occc1C(=O)NCC(=O)NCCCOc1ccc(F)cc1 | -45.1%
Cn1cc(CN2CCc3c(c(COCC#N)nn3C)C2)cn1 | -2.45%
CCc1nc(C)ncc1C(=O)N1CC(C)CN(C)c2ccccc21 (stereo unspecified) | 10.7%
